p97 ATPase inh – human p97 ATPase inhibition; P55072; recombinant p97 ATPase, Kinase-Glo ATP luminescence, 3 h; inhibition, % at 8 µM; 220,000 compounds, 0.42% hits; AID 1481; in the data active = inhibition above about 15%;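 note: 0% = DMSO vehicle and 100% = wells lacking enzyme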
PERK inhibitor – blocks human PERK kinase; CHO PERK-DD fusion, SEAP luminescence translation reporter; Q9NZJ5; 220,000 compounds, 0.17% hits; inhibition, % at 5.6 µM;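 active = inhibition above the mean inhibition of all tested compounds plus 3 SD, set separately per screening campaign, cut at about 2.9% in these data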;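 note: PERK kinase domain activated by AP20187 dimerizer at 100 nM; 0% = DMSO with dimerizer and 100% = rapamycin at 8.4 µM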
14-3-3 Bad inh – disrupts binding of bovine 14-3-3 zeta to phospho-Bad peptide | AID 781 | inhibition, % at 21.7 µM | 220,000 compounds, 0.71% hits | TR-FRET 14-3-3zeta/Dy647-pBad peptide displacement, 1 h;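 active = inhibition above about 70%, limit read from the data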;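 note: 0% = full 14-3-3 plus peptide FRET controls and 100% = background without 14-3-3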
Hck Nef HTS – inhibitors of human Hck kinase activated by Nef | Recombinant Hck-YEEI plus Nef, Z-Lyte FRET kinase assay | 220,000 compounds, 0.68% hits | inhibition, % at 20 µM | P08631 | AID 463187;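 active = Hck-Nef kinase inhibition above about 50%, limit read from the data; inactive = inhibition below that limit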;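 note: 0% = DMSO with Hck plus Nef and 100% = Hck alone without Nef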
Target sequence (P08631 whole entry, looked up): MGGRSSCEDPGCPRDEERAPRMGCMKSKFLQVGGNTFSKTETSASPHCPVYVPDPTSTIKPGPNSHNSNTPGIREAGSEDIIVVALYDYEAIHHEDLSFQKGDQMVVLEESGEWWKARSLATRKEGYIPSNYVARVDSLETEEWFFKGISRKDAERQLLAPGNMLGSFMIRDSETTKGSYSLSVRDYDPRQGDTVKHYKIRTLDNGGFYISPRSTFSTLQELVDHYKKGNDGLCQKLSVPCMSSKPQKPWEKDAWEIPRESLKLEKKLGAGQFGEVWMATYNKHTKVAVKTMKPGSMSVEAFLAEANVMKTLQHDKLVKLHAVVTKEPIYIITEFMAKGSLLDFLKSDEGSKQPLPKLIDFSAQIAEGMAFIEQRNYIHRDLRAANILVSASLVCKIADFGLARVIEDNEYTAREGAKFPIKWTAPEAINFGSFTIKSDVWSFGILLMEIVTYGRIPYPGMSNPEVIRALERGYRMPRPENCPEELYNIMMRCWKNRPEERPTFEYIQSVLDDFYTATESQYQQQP
Calb biofilm kill – mixtures killing C. albicans biofilm. C. albicans biofilm persisters + clotrimazole, fluorescence viability; primary screen in compound mixtures of four per well. inhibition, % at 7.6 µM. 120,000 compounds, 0.02% hits;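 active = inhibition above 30.3% in the primary screen of four-compound pools, then above 30% when the compound was retested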;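 note: compounds exposed to preformed 24 h biofilms for 48 h; 0% = untreated biofilm control and 100% = clotrimazole plus chlorhexidine kill blank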
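Assay system: C. albicans biofilms / Medium: RPMI/MOPS medium, pH 7.0 / Schedule: biofilm formation 24 h, compound exposure 48 h, 37 °C / Measured by: Alamar Blue fluorescence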
eIF4E 4G PPI – eIF4E/eIF4G interaction inhibition in translation initiation; P63073+Q04637; TR-FRET eIF4E-eIF4GI(517-606) binding, 2 h; inhibition, % at 21.7 µM; 220,000 compounds, 0.37% hits;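 active = inhibition above about 30%, limit read from the data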;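 note: 0% = full FRET control wells and 100% = background wells lacking eIF4GI fragment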
An asterisk follows results filed as active; · = no result given; [ ] = another dose, or the depositor's remark. The list is not random: actives were taken first. Their share in the collection is about 2.2%.

SMILES	p97 ATPase inh	PERK inhibitor	14-3-3 Bad inh	Hck Nef HTS	Calb biofilm kill	eIF4E 4G PPI
COc1ccc(C2/C=C\CNCC(=O)N2Cc2ccc(F)cc2)cc1 (stereo not drawn)	·	·	-6	25	18	2
c1ccc(-c2cc(-c3ccc(N4CCOCC4)cc3)nc3ccccc23)cc1	3	1	3	6	1	15
CS(=O)(=O)c1cnc(-c2ccccc2)nc1-c1ccccc1Cl	2	0	-6	-3	6	0
Cc1ccccc1C(=O)Nc1cccc(C(=O)N/N=C/c2cc(Cl)cc([N+](=O)[O-])c2O)c1	1	1	-9	-22	13	36*
CN(C)S(=O)(=O)c1cccc(N=c2scc(-c3ccc4c(c3)NC(=O)CO4)n2CC2CCCO2)c1 (stereo not drawn)	1	0	70*	-1	·	-18
O=C(O)c1cc(S(=O)(=O)N2CCOCC2)ccc1N1CCCCC1	2	1	-16	20	11	3
CCOC(=O)C1CCN(c2nc(-c3ccccc3)nc3c2oc2ccccc23)CC1	-2	-2	81*	0	·	7
Cc1cccc(-n2cnc(C(=O)NC3CCCCCC3)c2)n1	-5	0	4	-1	·	30*
Fc1ccc(-c2c[nH]c(=S)n2Cc2ccccc2)cc1	0	0	-5	1	-8	5
CCn1[nH]c(=O)c(=Nc2c(C)n(C)n(-c3ccccc3)c2=O)cc1-c1ccc(Cl)cc1	2	-1	91*[fluorescence artefact?]	2	·	2
COc1ccc2cc3c(N)nn(C(=O)c4ccc(F)cc4)c3nc2c1	9	-1	0	11	15	5
Cc1sc2ncnc(NCC(c3ccco3)N(C)C)c2c1C (stereo not drawn)	-5	-1	82*	0	·	4
C=CCNc1nc(-c2ccc(OC)cc2OC)cs1	8	-2	76*	1	·	8
Cc1nn(-c2ccccc2)c2c1cc1c(=O)n(C)c(=O)nc-1n2-c1ccccc1F	5	0	9	87*	31	0
COc1ccc(-n2c(N)c(C(=O)NCc3ccco3)c3nc4ccccc4nc32)cc1OC	3	0	33	13	8	-1
COC(=O)C1=CN(Cc2cccs2)C=C(C(=O)OC)C1c1cccc(Cl)c1	1	1	5	59*	-10	4
COc1ccc(OC)c(S(=O)(=O)N2CCN(c3c(C)cccc3C)CC2)c1	-2	1	-1	13	·	73*
CCN1C=C(C(=O)OC)C(c2cccc(C)c2)C(C(=O)OC)=C1	2	1	7	66*	·	2
CC1CCCCC1NC(=O)C1CCC(CNc2c(N3CCCCC3)c(=O)c2=O)CC1 (stereo not drawn)	5	1	-4	30	22	3
N#Cc1ccc(/C=N/NC(=S)Nc2ccc(S(=O)(=O)N3CCOCC3)cc2)cc1	4	0	-8	24	22	-12
CSc1nc2ccc3nc(NC(=O)c4cccs4)sc3c2s1	4	1	73*[fluorescence artefact?]	6	·	-110
COc1cccc(-c2nnc(-c3ccccc3NC(=O)c3ccc(C(C)(C)C)cc3)o2)c1	4	1	-4	14	16	2
CNc1ccc(Br)cc(C(=O)/C=C/c2cccc(OC)c2OC)c1=O	-1	0	39	0	6	7
Cc1cc(-c2ccccc2)nc(SCC(=O)N2CCCC2)n1	-1	0	3	-5	17	3
COc1ccccc1NC(=O)c1cc2cc(Br)ccc2cc1O	13	0	5	-4	24	8
SMILES	p97 ATPase inh	PERK inhibitor	14-3-3 Bad inh	Hck Nef HTS	Calb biofilm kill	eIF4E 4G PPI
CCOc1ccc(C(=O)Nc2ccc(N3CCCC3)cc2)cc1	-2	-1	85*[fluorescence artefact?]	11	·	4
CS(=O)(=O)N1CCN(Cc2ccccc2C(F)(F)F)CC1	-5	0	-5	-1	·	-3
Cc1ccc2c(c1C)NC(C)CC2C (stereo not drawn)	1	3.4*	50	0	·	-5
O=c1cnn([C@@H]2O[C@H](CO)[C@@H](O)[C@H]2O)c(=O)[nH]1	1	1	-5	-1	10	94*
CCOC(=O)C[n+]1c(C)sc2ccc(OC)cc21	3	0	80*	-2	·	-5
COCCn1c(N)c(C(=O)NCC2CCCO2)c2nc3ccccc3nc21 (stereo not drawn)	-4	-1	·	40	·	·
O=C(Cc1ccc(F)cc1)N1CCC(N2CCC(C(=O)N3CCOCC3)CC2)CC1	7	1	-12	22	-3	2
CC(C)[C@@H](C(=O)NCC1CCC(C(=O)O)CC1)n1nnc2ccccc2c1=O (stereo partly drawn)	-2	1	-5	0	·	0
COCCn1c(=N)c(C(=O)NCc2ccco2)cc2c(=O)n3cc(C)ccc3nc21	7	0	-9	86*	-38	0
c1ccc(Cn2c3ccccc3c3nnc(SCCN4CCCCC4)nc32)cc1	-9	-1	-3	-12	21	1
CC(C)N1C(=O)CC2(CC[N+](C)(CCOC(=O)C(c3ccccc3)c3ccccc3)CC2)C1=O (stereo not drawn)	5	1	77*[fluorescence artefact?]	0	·	-1
CCCN(CCO)Cc1ccc(Br)cc1	2	1	84*	1	·	2
C/C(=N/NC(N)=S)c1cc2ccc(O)cc2oc1=O	11	2	-7	187*	12	2
CCOC(=O)c1ccc2nc(C(F)(F)F)[nH]c(=O)c2c1	2	1	77*	0	·	-4
N#C/C(=C\c1cn(Cc2ccccc2F)c2ccccc12)C(=O)NCc1ccco1	8	1	-22	4	20	2
CCOC(=O)c1cc(C(=O)OCC)c2ccccn2c1=O	1	0	-1	95*	·	3
O=C(NNc1nc2ccccc2s1)C1CC1	6	3.6*	-10	2	·	-5
CCC(=O)NC1=C(NC(C)c2ccccc2)C(=O)c2ccccc2C1=O (stereo not drawn)	-6	-1	16	3	·	1
COC(=O)c1ccccc1NC(=O)Cn1nc2n(C)c3ccccc3n2c(=O)c1=O	3	1	93*	6	23	3
O=C(O)c1cc(-c2ccco2)nn1-c1ccc(Cl)cc1	6	1	69	35	11	31*
CCN1CCN(CCOc2ccc(Br)cc2C)CC1	11	2	89*	19	6	12
CC(/C=C1\SC(=S)N(NS(=O)(=O)c2ccccc2)C1=O)=C\c1ccccc1	-8	1	25	74*	11	-4
CCN(CC)CCn1c2ccccc2c2nc(C)sc21	5	0	82*	3	·	13
COCC(=O)Oc1c(Sc2ccccc2[N+](=O)[O-])c(C)nn1C(C)(C)C	4	0	42	24	8	41*
CCOC(=O)C1(Cc2cccc(F)c2)CCN(Cc2ccc(COC)o2)CC1	-5	0	2	19	26	-3
